The nature of data set [1]: Cmax in CD-1 mouse at 10 mg/kg,ip measured upto 1440 mins by LC-MS/MS analysis. The class given is ADME, organism-based. As to conditions: in vivo. Set-up: time < 1440 min, dose 10 mg/kg, route ip. The method, boiled down: (§1)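 Female CD1 mice were given a single 10 mg/kg IP dose. […] Plasma was extracted with methanol/0.15% formic acid containing N-benzylbenzamide internal standard and analysed by LC-MS/MS against spiked blank-plasma standards. Cmax and AUC were derived by noncompartmental analysis.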

Data set [2] in a line: AUC in CD-1 mouse at 10 mg/kg,ip measured upto 1440 mins by LC-MS/MS analysis. The class given is ADME, organism-based. Also on record: time < 1440 min, dose 10 mg/kg, route ip. As to conditions: in vivo; for AUC: mouse, 24 h. In outline: as §1
Data set [3] can be described thus: Aqueous solubility of the compound under shaking condition by LC-MS/MS analysis. The class given is physicochemical. As to conditions: buffer.
Data set [4] has as its system Colon. Put plainly: In vivo activation of PGE2 in C57BL/6J mouse colon tissue assessed as increase in PGE2 level at 5 mg/kg,ip measured after 3 hrs by ELISA. The class given is functional, organism-based. In outline:
(§2)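 Female C57bl/6J mice aged 8-9 weeks were dosed IP and euthanised 3 h later. Colon and lung were rinsed in ice-cold PBS with indomethacin (5.6 µg/ml), snap-frozen, pulverised, homogenised in cold PBS/indomethacin, sonicated on ice and centrifuged. PGE2 in the supernatant was measured by ELISA in triplicate and normalised to BCA protein as ng PGE2/mg protein.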
Background: An ELISA detects its analyte on a solid surface through an enzyme-linked reagent.

Data set [5] concerns Mus musculus. Put plainly: Protection against DSS-induced acute ulcerative colitis in […] mouse assessed as increase in colon length at 10 mg/kg,ip measured from 8 to 12 days of administration. The class given is functional, organism-based. As to conditions: time 8-12 day.
A short description of data set [6]: Cmax in CD-1 mouse at 5 mg/kg,iv measured upto 1440 mins by LC-MS/MS analysis. The class given is ADME, organism-based. Also on record: dose 5 mg/kg, time < 1440 min, route iv. As to conditions: in vivo, 24 h. In outline: (§3)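 Female CD1 mice received a single 10 mg/kg PO or 5 mg/kg IV dose in 10% DMSO, 25% PEG400, 1% Tween-80 and 64% D5W (pH 7.4). Groups of three were killed at 0–1440 min, with blood taken by cardiac puncture into ACD. Plasma was extracted into methanol with formic acid and internal standard, and drug was quantified by LC-MS/MS against spiked blank-plasma standards. Cmax and AUC came from noncompartmental analysis.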

Data set [7] relates to Lung. The experiment in a line: In vivo activation of PGE2 in C57BL/6J mouse lung tissue assessed as increase in PGE2 level at 2.5 mg/kg,ip measured after 3 hrs by ELISA. The class given is functional, organism-based. In outline: as §2
The nature of data set [8]: AUC in CD-1 mouse at 5 mg/kg,iv measured upto 1440 mins by LC-MS/MS analysis. The class given is ADME, organism-based. As to conditions: in vivo, 24 h. Set-up: dose 5 mg/kg, time < 1440 min, route iv. In outline:
as §3

Data set [9] is described as follows: Oral bioavailability in CD-1 mouse at 10 mg/kg measured upto 1440 mins by LC-MS/MS analysis. The class given is ADME, organism-based. As to conditions: in vivo, 24 h. The method, boiled down: as §3
Data set [10] deals with Colon. Put plainly: animal or person. As to conditions: Mus musculus, C57BL/6J, po, 0.5 h, read-out: INH.
The nature of data set [11]: Cmax in CD-1 mouse at 10 mg/kg,po measured upto 1440 mins by LC-MS/MS analysis. The class given is ADME, organism-based. Also on record: dose 10 mg/kg, time < 1440 min, route po. As to conditions: in vivo, 24 h. In outline:
as §3

Data set [12] concerns Mus musculus. Put plainly: […] activity against bone marrow transplanted mouse model assessed as increase in RBC repopulation at 10 mg/kg,ip bid measured by flow cytometry after 15 days post-transplant recovery period. The class given is functional, organism-based. As to conditions: Erythrocyte, time 15.0 day.
The nature of data set [13]: AUC in CD-1 mouse at 10 mg/kg,po measured upto 1440 mins by LC-MS/MS analysis. The class given is ADME, organism-based. Also on record: time < 1440 min, dose 10 mg/kg, route po. As to conditions: in vivo, 24 h. The method, boiled down: as §3
Data set [14] relates to Mus musculus. The experiment in a line: Protection against DSS-induced acute ulcerative colitis in […] mouse assessed as decrease in cryptitis score at 40 mg/kg,po measured after 12 days of administration. The class given is functional, organism-based. As to conditions: time 12.0 day.
In data set [15] the test system is Mus musculus. Put plainly: Protection against DSS-induced acute ulcerative colitis in […] mouse assessed as increase in colon length at 40 mg/kg,po measured after 12 days of administration. The class given is functional, organism-based. As to conditions: time 12.0 day.
Data set [16] in a line: Apparent permeability of the compound from apical to basolateral side in human Caco-2 cells measured upto 120 mins by LC-MS/MS analysis. As to conditions: caco-2, 2 h. The class given is ADME, cell-based. The method, boiled down: (§4)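 Caco-2 cells were grown three weeks on 12-well Transwells in DMEM with 20% FBS and supplements, then washed in HBSS with Ca/Mg and 0.5% FBS. Monolayers were used only if TEER exceeded 800 Ωcm², and TEER was rechecked after the assay.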

Data set [17] has as its system Mus musculus. Put plainly: Protection against DSS-induced acute ulcerative colitis in […] mouse assessed as increase in body weight at 10 mg/kg,ip measured from 7 to 12 days of administration. The class given is functional, organism-based. As to conditions: time 7-12 day.
Data set [18] relates to Colon. The experiment in a line: In vivo activation of PGE2 in C57BL/6J mouse colon tissue assessed as increase in PGE2 level at 2.5 mg/kg,ip measured after 3 hrs by ELISA. The class given is functional, organism-based. In outline: as §2
In data set [19] the test system is Mus musculus. The experiment in a line: […] activity against bone marrow transplanted mouse model assessed as increase in total WBC repopulation at 10 mg/kg,ip bid measured by flow cytometry after 15 days post-transplant recovery period. The class given is functional, organism-based. As to conditions: time 15.0 day.
The test system of data set [20] is Mus musculus. Put plainly: Protection against DSS-induced acute ulcerative colitis in […] mouse assessed as decrease in cryptitis score at 10 mg/kg,ip measured after 12 days of administration. The class given is functional, organism-based. As to conditions: time 12.0 day.
Data set [21] has as its system Lung. The experiment in a line: In vivo activation of PGE2 in C57BL/6J mouse lung tissue assessed as increase in PGE2 level at 5 mg/kg,ip measured after 3 hrs by ELISA. The class given is functional, organism-based. In outline:
as §2

A short description of data set [22]: Apparent permeability of the compound from basolateral to apical side in human Caco-2 cells measured upto 120 mins by LC-MS/MS analysis. As to conditions: caco-2, 2 h. The class given is ADME, cell-based. In outline: as §4
(Passage across Caco-2 layers is used to estimate intestinal permeability.)

Data set [23] concerns Mus musculus. The experiment in a line: Protection against DSS-induced acute ulcerative colitis in […] mouse assessed as increase in body weight at 40 mg/kg,po measured upto 12 days of administration. The class given is functional, organism-based. As to conditions: time <= 12.0 day.
The subject of data set [24] is Colon. Put plainly: animal or person. As to conditions: Mus musculus, C57BL/6J, po, 1.5 h, read-out: INH.

In brackets after ≈: the same amount, converted by molar mass. Activity calls are given as the source filed them. The rule behind the calls is not given here.

By Cmax is commonly meant the peak of the concentration-time curve. The AUC is concentration integrated over time. Low readings indicate low exposure, high ones high exposure. In general, solubility (thermodynamic) refers to the concentration in solution at equilibrium with solid. `O=C(c1ccc2ncc(-c3ccc4c(=O)[nH]ccc4c3)nc2c1)N1CCCCC1` gave a Cmax in data set [1] (mouse, 24 h) of 7400 ng/mL. For the same compound, the exposure (AUC) in data set [2] turned out to be 270 µg·min/mL. The compound further returned a solubility (thermodynamic) in data set [3] of 4 µg/mL (≈ 10.4 µM).
With `Cn1ccc2cc(-c3cnc4ccc(C(=O)N5CCCCC5)cc4n3)ccc2c1=O`, the Cmax in [1] (mouse, 24 h) turned out to be 6400 ng/mL; in [6], 3000 ng/mL; in data set [11], 950 ng/mL. The outcome in the data set on Colon [4], with Mus musculus [5], with Lung [7], with Mus musculus [12], with Mus musculus [14] and in the data set on Mus musculus [15] was Active. For the same compound, the result with Mus musculus [17], with Colon [18], in the data set on Mus musculus [19], in the data set on Mus musculus [20], in the data set on Lung [21] and in the data set on Mus musculus [23] was Active. In addition, the values for the exposure (AUC) in data set [8], in data set [13] and in [2] were 205 µg·min/mL, 256 µg·min/mL and 517 µg·min/mL, respectively. Moreover, the F in data set [9] is listed as 63%. In addition, the inhibition in vivo at 20 mg/kg with Colon [10] is over 90%; with Colon [24], over 80%. Further, the Papp in data set [16] is on record as 45 10^-6 cm/s; in data set [22], 34 10^-6 cm/s. This compound also gave a solubility (thermodynamic) in data set [3] of 56 µg/mL (≈ 141 µM).
In the case of `O=C(c1ccc2ncc(-c3ccc4ncccc4c3)nc2c1)N1CCCCC1`, the thermodynamic solubility in data set [3] stood at 55 µg/mL (≈ 149 µM).
As for `Cl.Nc1ncc(-c2cnc3ccc(C(=O)N4CCCCC4)cc3n2)cc1Cl`, the Cmax in [1] (CD-1, mouse, read-out: Cmax) is 3000 ng/mL. Besides, the outcome in the data set on Colon [4] and in the data set on Lung [21] was Active. Further, the exposure (AUC) at 24 h in data set [2] (CD-1, mouse) is 2870 ng·h/mL.
In turn, `O=C(c1ccc2ncc(-c3ccc4cnccc4c3)nc2c1)N1CCCCC1` yielded a solubility (thermodynamic) in data set [3] of 14 µg/mL (≈ 38 µM).

These data come from ChEMBL document CHEMBL5214995, “Orally Bioavailable Quinoxaline Inhibitors of 15-Prostaglandin Dehydrogenase (15-PGDH) Promote Tissue Repair and Regeneration” (J Med Chem, 2022).
